In ChEMBL document CHEMBL4312027, “Synthesis, characterization, and biological activity of a triphenylphosphonium-containing imidazolium salt against select bladder cancer cell lines” (Eur J Med Chem, 2020):
Active and inactive are the calls of the source. No cut-off for these calls is given here.

Columns and labels:
[1] = system: CCRF-CEM; assay: Growth inhibition of human CCRF-CEM cells assessed as growth percent at 10 uM incubated for 48 hrs by sulforhodamine B assay relative to control; type: functional; details: read-out: Activity
[2] = system: OVCAR-4; assay: Growth inhibition of human OVCAR4 cells assessed as growth percent at 10 uM incubated for 48 hrs by sulforhodamine B assay relative to control; type: functional; details: OVCAR-4, 48 h, read-out: Activity
[3] = system: LOX IMVI; assay: Growth inhibition of human LOXIMVI cells assessed as growth percent at 10 uM incubated for 48 hrs by sulforhodamine B assay relative to control; type: functional; details: read-out: Activity
[4] = system: 786-0; assay: Growth inhibition of human 786-0 cells assessed as growth percent at 10 uM incubated for 48 hrs by sulforhodamine B assay relative to control; type: functional; details: 786-0, 48 h, read-out: Activity
[5] = system: K562; assay: Growth inhibition of human K562 cells assessed as growth percent at 10 uM incubated for 48 hrs by sulforhodamine B assay relative to control; type: functional; details: K562, 48 h, read-out: Activity
[6] = system: RT-4; assay: Growth inhibition of human RT4 cells at 1000 uM measured after 5 mins by Celltiter-Glo luminescent cell viability assay; type: functional, cell-based
How it was run: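 Cells seeded 10000/well, 24 h, then exposed in ATCC-recommended medium to 62.5–2000 μM (two-fold steps) or vehicle for the set time (5–60 min), then normal medium. After 24 h, plates equilibrated 30 min at room temperature, CellTiter-Glo added, 2 min at room temperature, luminescence read. Survival relative to vehicle control; quadruplicate.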

[7] = system: TK-10; assay: Growth inhibition of human TK10 cells assessed as growth percent at 10 uM incubated for 48 hrs by sulforhodamine B assay relative to control; type: functional; details: TK-10, 48 h, read-out: Activity
[8] = system: Mus musculus; assay: Induction of urothelium exfoliation in anesthetized female mouse model assessed as effect on urothelial layer thickening at 750 to 1500 uM administered via intravesical instillation after bladder evacuation treated for 1 hr followed by repetition of the treatment after 24 hrs and measured at 24 hrs after final treatment by hematoxylin and eosin staining based analysis; type: organism-based; details: in vivo, other
How it was run: (§1)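 Female mice anesthetized, 1–3% isoflurane. Bladder evacuated, then 100 μL of 750 or 1500 μM in 10% DMSO/PBS (or vehicle) instilled by 24G angiocatheter. Catheter left in place for a 1 h dwell. Repeated after 24 h; mice sacrificed 24 h after final dose. Bladder histology read for urothelial height and layers.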

[9] = system: OVCAR-3; assay: Growth inhibition of human OVCAR3 cells assessed as growth percent at 10 uM incubated for 48 hrs by sulforhodamine B assay relative to control; type: functional; details: OVCAR-3, 48 h, read-out: Activity
[10] = system: SK-MEL-28; assay: Growth inhibition of human SK-MEL-28 cells assessed as growth percent at 10 uM incubated for 48 hrs by sulforhodamine B assay relative to control; type: functional; details: SK-MEL-28, 48 h, read-out: Activity
[11] = system: NCI-H522; assay: Growth inhibition of human NCI-H522 cells assessed as growth percent at 10 uM incubated for 48 hrs by sulforhodamine B assay relative to control; type: functional; details: NCI-H522, 48 h, read-out: Activity
[12] = system: SW-620; assay: Growth inhibition of human SW620 cells assessed as growth percent at 10 uM incubated for 48 hrs by sulforhodamine B assay relative to control; type: functional; details: SW-620, 48 h, read-out: Activity
[13] = system: KM12; assay: Growth inhibition of human KM12 cells assessed as growth percent at 10 uM incubated for 48 hrs by sulforhodamine B assay relative to control; type: functional; details: KM12, 48 h, read-out: Activity
[14] = system: HL-60(TB); assay: Growth inhibition of human HL-60(TB) cells assessed as growth percent at 10 uM incubated for 48 hrs by sulforhodamine B assay relative to control; type: functional; details: HL-60, 48 h, read-out: Activity
[15] = Toxicity in anesthetized female mouse model assessed as inflammation at 750 to 1500 uM administered via intravesical instillation after bladder evacuation treated for 1 hr followed by repetition of the treatment after 24 hrs and measured at 24 hrs after final treatment; details: in vivo, other; how it was run: as §1
[16] = Toxicity in anesthetized BBN-induced bladder tumor mouse model assessed as cleaved caspase 3 level in tumor adjacent normal […] at 1500 uM administered via intravesical instillation treated for 1 hr administered as 2 doses at 24 hrs interval and measured at 24 hrs after final treatment by hematoxylin and eosin staining based immunohistochemical analysis; details: in vivo, other
How it was run: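 Bladder tumors induced with 0.05% BBN in drinking water and confirmed by excretory μCT urography. Anesthetized (isoflurane) mice given intravesical 1500 μM or vehicle by catheter. Two 1 h doses 24 h apart. Females received 100 μL in 10% DMSO/PBS; males received doubled concentration in 50 μL of 20% DMSO/PBS. Bladder immunohistology for cleaved caspase-3.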

[17] = system: MDA-MB-231; assay: Growth inhibition of human MDA-MB-231 cells assessed as growth percent at 10 uM incubated for 48 hrs by sulforhodamine B assay relative to control; type: functional; details: MDA-MB-231, 48 h, read-out: Activity
[18] = system: SNB-75; assay: Growth inhibition of human SNB75 cells assessed as growth percent at 10 uM incubated for 48 hrs by sulforhodamine B assay relative to control; type: functional; details: SNB-75, 48 h, read-out: Activity

## [Br-].[Br-].c1ccc([P+](CCCc2n(Cc3ccc4ccccc4c3)c3ccccc3[n+]2Cc2ccc3ccccc3c2)(c2ccccc2)c2ccccc2)cc1
[1]
  growth at 10 µM: 43.1%
[2]
  growth at 10 µM: 74.4%
[3]
  growth at 10 µM: 13.8%
[4]
  growth at 10 µM: 70.8%
[5]
  growth at 10 µM: 23.7%
[6]
  growth inhibition (GI): Active
[7]
  growth at 10 µM: 89.2%
[8]
  Activity: Non-Toxic
[9]
  growth at 10 µM: 75.8%
[10]
  growth at 10 µM: 37.1%
[11]
  growth at 10 µM: 60.2%
[12]
  growth at 10 µM: 35.2%
[13]
  growth at 10 µM: 32.2%
[14]
  growth at 10 µM: 22.6%
[15]
  Activity: Non-Toxic
[16]
  Activity: Non-Toxic
[17]
  growth at 10 µM: 51%
[18]
  growth at 10 µM: 91%
